Experimental data as given in publication PMC7641989 (Nature biotechnology, 2020).
Where a SMILES comes first, the peptide text is derived from it. [ ]: non-standard residue; d: D form.

Key:
[1] = test system: gut microbiota from cecum of WD-fed LDLr-/- mice; experiment: In vitro en masse gut microbiota screening assay; assay type: cell-based, mouse; settings: en masse screen, result in words
Summary of the method: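 Cecal contents came from female LDLr-/- mice (8–10 weeks) fed WD for two weeks, pooled from 3 co-housed mice, with all steps anaerobic. The PBS suspension was diluted 1:12.5 in Chopped Meat Carbohydrate Broth and dosed with test compound at a final 16 or 64 µM. Ampicillin (4 µg/mL) and chloramphenicol (8 µg/mL) were controls. Samples ran 20 h at 37 °C with hourly OD600, then 16S sequencing gave genus-level Shannon diversity and the Bacteroidetes:Firmicutes ratio.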

WD-fed LDLr-/- mice [2] = experiment: Plasma total cholesterol in peptide-treated WD-fed mice; assay type: in vivo, mouse
Summary of the method: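 Western-diet-fed LDLr-/- mice received test compound at 180 µM in drinking water (PBS pH 7.4, 1% sucrose; vehicle controls) starting with the diet switch. Plasma total cholesterol was measured enzymatically at the two-week blood draw. Results given as mean ± SD.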

WD-fed LDLr-/- mice [3] = experiment: Analysis of atherosclerosis; assay type: in vivo, mouse; settings: completion of the 10-week study, en face staining, vs vehicle
Summary of the method: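 LDLr-/- mice, moved from chow to Western diet (15.8% fat, 1.25% cholesterol, no cholate) at 8–12 weeks, given test compound at 180 µM in drinking water (PBS pH 7.4, 1% sucrose; vehicle alone for controls) for 10 weeks. Lesions assessed by en face staining of the entire aorta and by aortic root sectioning. n=8 treated, 18 vehicle; mean ± SD, one-way ANOVA with Dunnett test.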

[4] = Pharmacokinetics, LC-MS SIM quantitation in plasma; assay type: in vivo, mouse; settings: pharmacokinetic and excretion studies, result in words
[5] = LC-MS SIM quantitation of peptide levels in feces; assay type: in vivo, mouse; settings: pharmacokinetic and excretion studies, result in words
Summary of the method: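 Intact test compound was measured in extracted feces by LC-MS selected ion monitoring of the parent ions. Standard curves came from two independent extractions. Fecal samples were taken at week 5 (n=4 mice per group) and measured in duplicate. Daily dry fecal output was weighed over 24 h in individually housed mice. Expected maximum fecal level was calculated from the 0.18 mM drinking-water concentration, water intake and fecal output.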

WD-fed LDLr-/- mice [6] = experiment: In vivo safety during 10-week daily oral dosing; design: species or system mouse
Summary of the method: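 Mice were weaned at 4 weeks and fed chow, then switched at 8–12 weeks to Western diet for 10 weeks. Test compound was dissolved by sonication in PBS (pH 7.4) with 1% sucrose, given ad libitum in drinking water at 180 µM and refreshed daily or every other day. Vehicle controls received PBS/1% sucrose. Liver enzyme activities in plasma were measured by enzymatic assays.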

[7] = 10 weeks daily oral administration, n=7 treated mice

Row | Compound | remodeling of the microbiota community in vitro [1] | reduction of plasma total cholesterol compared to the untreated WD group (WD-fed LDLr-/- mice [2]; two-week time point, oral in drinking water, ~35 mg/kg/day) | reduction of whole aorta atherosclerotic lesion area (WD-fed LDLr-/- mice [3]) | oral systemic bioavailability [4] | stability in the gut [5] | signs of discomfort or toxicity (WD-fed LDLr-/- mice [6]; 10-week daily-dosing regimen, ad libitum in the drinking water, ~35 mg/kg/day) | liver weights and spleen weights (WD-fed LDLr-/- mice [6]; [7]) | plasma levels of ALT and AST (WD-fed LDLr-/- mice [6]; [7]) | body weights (WD-fed LDLr-/- mice [6]; during the 10-week treatment, n=7 treated mice) | total plasma cholesterol compared to vehicle controls (WD-fed LDLr-/- mice [2]; 2-wk timepoint, oral dosing, result in words)
1 | CC(C)C[C@@H]1NC(=O)[C@@H](Cc2c[nH]c3ccccc23)NC(=O)[C@H](CCCCN)NC(=O)[C@@H](Cc2c[nH]cn2)NC(=O)[C@H](CO)NC(=O)[C@@H](Cc2c[nH]cn2)NC(=O)[C@H](CCCCN)NC(=O)[C@@H](Cc2c[nH]c3ccccc23)NC1=O [peptide 1] (cyclo([dW]L[dW]K[dH]S[dH]K)) | did remodel the microbiota community in vitro | 37% | 37% | non-absorbable (lack oral systemic bioavailability) | remain largely intact throughout the gut | no signs of discomfort or toxicity | did not significantly differ from vehicle controls | did not significantly differ from vehicle controls | did not differ from vehicle controls | 
2 | NC(=O)CC[C@@H]1NC(=O)[C@@H](Cc2c[nH]cn2)NC(=O)[C@H](Cc2c[nH]cn2)NC(=O)[C@@H](CCC(N)=O)NC(=O)[C@H](Cc2ccc(O)cc2)NC(=O)[C@@H](Cc2c[nH]c3ccccc23)NC(=O)[C@H](Cc2c[nH]c3ccccc23)NC(=O)[C@@H](Cc2ccccc2)NC1=O [peptide 15] (cyclo(H[dH]Q[dF]W[dW]Y[dQ])) | remodeled the gut microbiota in vitro, but not toward a CHD-like state |  |  |  |  |  |  |  |  | did not reduce plasma total cholesterol levels
